Test results as given in EPA's CvTdb concentration-time database.

Key:
Mouse [1] = assay: concentration in plasma after dosing; conditions: 10 min; dosed: 2-Hydroxy-4-methoxybenzophenone; 250 mg/kg; oral; Male; B6C3F1
Rat [2] = assay: concentration in plasma after dosing; conditions: dosed: 2-Hydroxy-4-methoxybenzophenone, 8 mg/kg, iv, Female, F344
Mouse [3] = assay: concentration in plasma after dosing; conditions: 2 h; dosed: 2-Hydroxy-4-methoxybenzophenone; 50 mg/kg; iv; Male; B6C3F1
Mouse [4] = assay: concentration in plasma after dosing; conditions: dosed: 2-Hydroxy-4-methoxybenzophenone, 100 mg/kg, oral, Female, B6C3F1
Rat [5] = assay: concentration in plasma after dosing; conditions: dosed: Nitrite, 80 mg/kg, oral, Female, F344
Rat [6] = assay: concentration in plasma after dosing; conditions: 0.5 h; dosed: Nitrite; 80 mg/kg; oral; Female; F344
Rat [7] = assay: concentration in plasma after dosing; conditions: dosed: 678-39-7, 40 mg/kg, iv, Male, F344
Rat [8] = assay: concentration in liver after dosing; conditions: 3 h; dosed: Perfluorooctanoic acid; 80 mg/kg; oral; Female; Harlan Sprague Dawley
Rat [9] = assay: concentration in brain after dosing; conditions: 12 h; dosed: Perfluorooctanoic acid; 80 mg/kg; oral; Female; Harlan Sprague Dawley
Rat [10] = assay: concentration in liver after dosing; conditions: 192 h; dosed: Perfluorooctanoic acid; 12 mg/kg; oral; Male; Harlan Sprague Dawley
Rat [11] = assay: concentration in liver after dosing; conditions: 3 h; dosed: Potassium Perfluorobutane Sulfonate; 20 mg/kg; oral; Male; Harlan Sprague Dawley
Rat [12] = assay: concentration in kidney after dosing; conditions: 12 h; dosed: Potassium Perfluorobutane Sulfonate; 20 mg/kg; oral; Male; Harlan Sprague Dawley
Rat [13] = assay: concentration in plasma after dosing; conditions: dosed: Potassium Perfluorobutane Sulfonate, 4 mg/kg, oral, Male, Harlan Sprague Dawley
Rat [14] = assay: concentration in kidney after dosing; conditions: 3 h; dosed: Potassium Perfluorobutane Sulfonate; 20 mg/kg; oral; Female; Harlan Sprague Dawley
Rat [15] = assay: concentration in plasma after dosing; conditions: dosed: Potassium Perfluorobutane Sulfonate, 4 mg/kg, oral, Male, Harlan Sprague Dawley; remark: listed apart in the source
rat [16] = assay: concentration in blood after dosing (ugEq/g tissue); conditions: dosed: benzo[a]pyrene, iv, male, Wistar
human = assay: concentration in urine after dosing; negative times count back from the end of exposure; conditions: dosed: methanol, inhalation, duration: 8 hr
Summary of the method: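 A PubMed search, classifier screening and manual review identified published in vivo toxicokinetic studies, which together with two structured collections supplied concentration-versus-time and amount-versus-time points. Points were mostly digitised from plot screenshots with WebPlotDigitizer, otherwise copied from tables. Dose, route, subject details and medium were hand-curated from each paper, and sampling and analytical methods are those of the sources, often unreported.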

COc1ccc(C(=O)c2ccccc2)c(O)c1 [2-Hydroxy-4-methoxybenzophenone]
Conditions | concentration in plasma [ng/mL]
Mouse [1] | 148
Mouse [3] | 267

concentration in plasma [ng/mL]
Conditions | 0.25 h | 2 h | 2.5 min | 3 h | 4 h | 10 min
Mouse [4] | 151 | 13.9 | 29.6 | 9.13 | – | 62.3
Rat [2] | 120 | – | – | – | 75.6 | –

O=N[O-] [Nitrite]
Rat [5]
Conditions | concentration in plasma [ng/mL]
1 h | 32700
2 h | 20600

Conditions | concentration in plasma [ng/mL]
Rat [6] | 69300

O=C(O)C(F)(F)C(F)(F)C(F)(F)C(F)(F)C(F)(F)C(F)(F)C(F)(F)F [Perfluorooctanoic acid]
Rat [7]
Conditions | concentration in plasma [ng/mL]
0.25 h | 465
0.5 h | 220000
6 h | 1540
24 h | 1640

Conditions | concentration in brain [ng/g] | concentration in liver [ng/g]
Rat [8] | – | 162000
Rat [9] | 1000 | –
Rat [10] | – | 51800

O=S(=O)([O-])C(F)(F)C(F)(F)C(F)(F)C(F)(F)F.[K+] [Potassium Perfluorobutane Sulfonate]
Conditions | concentration in kidney [ng/g] | concentration in liver [ng/g]
Rat [11] | – | 64100
Rat [12] | 3610 | –
Rat [14] | 18600 | –

concentration in plasma [ng/mL]
Conditions | 0.25 h | 3 h | 5 min | 6 h
Rat [13] | 3220 | – | – | 9970
Rat [15] | – | 11700 | 398 | –

c1ccc2c(c1)cc1ccc3cccc4ccc2c1c34 [benzo[a]pyrene]
concentration in blood, rat [16]
Conditions | 2 mg/kg | 6 mg/kg | 15 mg/kg
0.5 h | 0.66 | 2.42 | 13.8
0.75 h | 0.47 | 1.99 | 10.6
1 h | 0.42 | 1.72 | 8.52
1.5 h | 0.17 | 0.5 | 7.16
2 h | 0.35 | 0.14 | 3.93
3 h | – | 0.03 | 1.86
4 h | – | – | 0.19
5 h | – | 0.01 | 0.09
5 min | 2.64 | 4.66 | 28.8
6 h | – | – | 0.05
8 h | – | – | 0.02
10 min | 1.85 | 5 | 29.8
20 min | 1.2 | 3.78 | 15.9
24 h | – | – | 0.015
32 h | – | – | 0.002

CO [methanol]
human
Conditions | concentration in urine [ng/mL]
0 h, 78 ppm | 3490
0 h, 158 ppm | 6700
0 h, 231 ppm | 9600
1.997 h, 300 mg/m^3, male | 7640
2 h, 78 ppm | 2290
2 h, 158 ppm | 5240
2 h, 231 ppm | 7600
2.005 h, 205 mg/m^3, male | 5340
2.035 h, 102 mg/m^3, male | 2420
3.995 h, 300 mg/m^3, male | 4350
4 h, 78 ppm | 1770
4 h, 102 mg/m^3, male | 1630
4 h, 158 ppm | 2690
4 h, 231 ppm | 4360
4.036 h, 205 mg/m^3, male | 2760
5.995 h, 102 mg/m^3, male | 1360
6 h, 78 ppm | 1470
6 h, 158 ppm | 1830
6 h, 231 ppm | 2400
6.026 h, 205 mg/m^3, male | 1810
6.031 h, 300 mg/m^3, male | 2430
10.88 h, 205 mg/m^3, male | 1280
10.91 h, 102 mg/m^3, male | 1090
10.94 h, 300 mg/m^3, male | 1480
11 h, 78 ppm | 1140
11 h, 158 ppm | 1360
11 h, 231 ppm | 1660
15.5 h, 231 ppm | 1030
15.71 h, 205 mg/m^3, male | 1140
53 s, 300 mg/m^3, male | 9620
65 s, 205 mg/m^3, male | 6690
67 s, 102 mg/m^3, male | 3420

human, during exposure
Conditions | concentration in urine [ng/mL]
-8 h, 78 ppm | 572
-8 h, 158 ppm | 1030
-8 h, 231 ppm | 1340
-7.859 h, 300 mg/m^3, male | 802
-7.832 h, 102 mg/m^3, male | 802
-7.832 h, 205 mg/m^3, male | 802
-6.075 h, 300 mg/m^3, male | 4350
-6 h, 78 ppm | 1750
-6 h, 158 ppm | 3090
-6 h, 231 ppm | 4340
-5.977 h, 205 mg/m^3, male | 3090
-5.962 h, 102 mg/m^3, male | 1700
-4.073 h, 205 mg/m^3, male | 4890
-4.031 h, 300 mg/m^3, male | 6790
-4 h, 78 ppm | 2390
-4 h, 158 ppm | 4820
-4 h, 231 ppm | 6830
-3.984 h, 102 mg/m^3, male | 2500
-2.068 h, 205 mg/m^3, male | 5830
-2 h, 78 ppm | 3090
-2 h, 158 ppm | 5920
-2 h, 231 ppm | 8400
-1.993 h, 300 mg/m^3, male | 8430
-1.981 h, 102 mg/m^3, male | 3130
